Test system: Streptomyces canarius L-glutaminase
Experiment: ammonia release, Lineweaver-Burk plot
Format: biochemical
Conditions: read-out: Km (mmol ^-1); 10-100 mM substrate
Summary of the method: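 Purified enzyme (ammonium sulphate 50-80% cut, dialysis, DEAE-cellulose; 132.2 U/mg protein) in potassium phosphate buffer pH 8 with L-glutamine, L-asparagine or L-aspartic acid, each separately at 10-100 mM, under standard assay conditions. Deaminating activity read as liberated NH3, expressed as µmol per min per mg protein. Km and Vmax from Lineweaver-Burk fit of 1/S versus 1/activity.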

Question: For `NC(=O)C[C@H](N)C(=O)O` [L-asparagine], which Km is on record?
Answer: 137 µM

Question: For `N[C@@H](CC(=O)O)C(=O)O` [L-aspartic acid], which Km is on record?
Answer: 5380 µM

Question: With `NC(=O)CC[C@H](N)C(=O)O` [L-glutamine] as the molecule, how does the Km read?
Answer: 129 µM

— PMC4704638 (Brazilian Journal of Microbiology, 2015)
